167 variants from the RNAGym collection of RNA variant scans (doi:10.1038/s41586-018-0170-7) can be followed below.

B1: tRNA (parent)
chain: GUUCCGUUGGCGUAAUGGUAACGCGUCUCCCUCCUAAGGAGAAGACUGCGGGUUCGAGUCCCGUACGGAACG

In this data set the parent is B1. In words: yeast fitness, log relative to wild type (ln ratio); higher = fitter; tRNA-Arg(CCU), competitive growth, 37 C, 1 M NaCl. The method, boiled down:
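Fitness is the natural log of a genotype's generation count divided by that of the wild type. A combinatorial library of tRNA-Arg(CCU) variants sat on a HIS3 centromeric plasmid in BY4742 lacking the chromosomal gene, from two independent transformations. Pools grew 4 generations in SC-HIS at 30 °C, then ~6.5 generations (~26.5 h) in SC-HIS 1M NaCl at 37 °C, with three outputs per input. Generations came from OD-scaled log2 output/input frequency, inverse-variance weighted across replicates, with variants counted by 125 bp paired-end Illumina sequencing.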
As for C27U C46U C66A A69G A70G C71U, the “yeast fitness (ln)” value was -0.156.
As for C27U A43C C46U A69G C71U, the “yeast fitness (ln)” value was -0.207.
Regarding G6U C46U C66U A69G A70U C71U, the “yeast fitness (ln)” value was -0.434.
For C27U C46U A70U C71U the value was -0.205.
For C27U C46U C66U A69G A70G C71U the value was -0.166.
For C27U C46U C66A A69G C71U the value was -0.262; for C27U A43C C46U C66U A69G, -0.204; for C27U A43C C46U C66A A70U C71U, -0.301.
Turning to G6U C46U C66A A70G C71U, the “yeast fitness (ln)” value is -0.15.
For C27U A43C C66A A70G the value was -0.135; for C27U A43C C66A A70U, -0.0654; for C27U A43C C46U C66U, -0.217.
Regarding C27U A43C C46U C66A, the “yeast fitness (ln)” value is -0.0786.
Regarding C27U A43C C66U A69G, the “yeast fitness (ln)” value was -0.384.
C27U C46U A70U: the “yeast fitness (ln)” value was -0.0227.
For C27U C46U A70G the value was -0.029; for C27U C46U A70G C71U, -0.256; for C27U C46U C66U A70G, -0.315.
For C27U C46U C66U A70U the value was -0.0808.
Next, C27U A43C A69G A70U C71U: -0.419; C27U A43C C66U C71U: -0.269.
For G6U C46U C71U, the “yeast fitness (ln)” value was -0.413.
Next, C27U A43C A69G: -0.0699.
Next, C27U A43C C66U: -0.216; C27U A43C C66A: -0.0618; C27U C46U A69G C71U: -0.0597.
Next, C27U A43C C46U A70U: -0.0673.
For the variant C27U A43C C46U A70G, the “yeast fitness (ln)” value is -0.0288.
Turning to C27U A43C C46U A69G A70U C71U, the “yeast fitness (ln)” value is -0.317.
For C27U C46U C66U A69G A70U the value was -0.104; for C27U C46U C66U A69G A70G, -0.197; for C27U A70G C71U, -0.38.
C27U A43C C46U C66U A70G C71U: the “yeast fitness (ln)” value was -0.206.
On to C27U C46U A69G A70U, for which the “yeast fitness (ln)” value was -0.209.
Turning to C27U C46U A69G A70G, the “yeast fitness (ln)” value was -0.0578.
On to C27U A43C C71U, for which the “yeast fitness (ln)” value was -0.114.
Next, C27U A43C A69G C71U: -0.44.
Turning to G6U C46U C66U A69G A70G C71U, the “yeast fitness (ln)” value was -0.205.
For C27U C46U C66U A69G C71U the value was -0.286; for C27U C66A, -0.0595.
Next, C27U C46U C66U A69G A70U C71U: -0.485.
Take C27U A43C C66A A69G A70G C71U: the “yeast fitness (ln)” value was -0.369.
Take G6U C66A A69G C71U: the “yeast fitness (ln)” value is -0.0488.
For G6U C66A A70U the value was -0.0008; for G6U C66A A70G, -0.0102.
Next, C27U A43C C46U C66A A70U: -0.0585; C27U A43C C46U C66A A70G: -0.0609; G6U C46U C66U A70U C71U: -0.302.
As for G6U C66U C71U, the “yeast fitness (ln)” value is -0.639.
Next, C27U C66A A69G A70U C71U: -0.356; G6U C66U A69G A70U C71U: -0.481; C27U C46U C66U A70U C71U: -0.197.
For C27U A43C C66A A69G A70U C71U, the “yeast fitness (ln)” value was -0.513.
For C27U A43C A70G C71U the value was -0.112.
With G6U C66A A69G A70G C71U, the “yeast fitness (ln)” value was -0.402.
For G6U C66U A69G C71U the value was -0.374; for C27U A43C C46U C66U A69G A70U C71U, -0.391; for C27U A43C C66U A70G C71U, -0.211.
C27U A43C C46U A70G C71U: the “yeast fitness (ln)” value is -0.209.
For G6U C66A A70U C71U the value was -0.412; for C27U A43C C66U A69G A70U, -0.361.
Next, C27U A43C C66U A69G A70G: -0.255.
Regarding G6U C66U A69G, the “yeast fitness (ln)” value was -0.527.
Next, C27U A69G A70G: -0.0809.
Next, C27U A69G A70U: -0.206; C27U A43C C66A A70G C71U: -0.234; G6U C66U A69G A70U: -0.261.
G6U C66U A69G A70G: the “yeast fitness (ln)” value was -0.271.
For C27U A43C C46U C66U A69G C71U the value was -0.361.
Next, C27U A43C C66A A70U C71U: -0.347; C27U C46U A69G A70G C71U: -0.298; C27U C46U C66U: -0.0577.
For C27U C46U C66A the value was -0.0465; for G6U C66A A69G, 0.00209; for G6U C66U A70U C71U, -0.315.
Turning to C27U A69G C71U, the “yeast fitness (ln)” value is -0.113.
Consider G6U C46U C66U, for which the “yeast fitness (ln)” value is -0.0169.
As for G6U C66A A70G C71U, the “yeast fitness (ln)” value was -0.233.
As for C27U A43C C46U A69G, the “yeast fitness (ln)” value is -0.0156.
Next, C27U A43C C46U C66A A70G C71U: -0.101.
For the variant C27U A43C C66U A69G C71U, the “yeast fitness (ln)” value was -0.344.
As to C27U C46U C66A A70U C71U, the “yeast fitness (ln)” value was -0.13.
As to C27U C46U C66U A70G C71U, the “yeast fitness (ln)” value was -0.126.
Consider C27U A43C C46U A69G A70G C71U, for which the “yeast fitness (ln)” value is -0.0917.
For G6U C46U C66U A69G A70U the value was -0.235; for G6U C46U C66U A69G A70G, -0.275.
For C27U A43C A69G A70G C71U the value was -0.142; for C27U A69G A70U C71U, -0.294.
On to C27U A43C C66U A70U C71U, for which the “yeast fitness (ln)” value was -0.326.
Next, C27U A43C C66U A70U: -0.147; C27U A43C C66U A70G: -0.227; C27U A43C C46U C66A A69G A70U: -0.156.
In the case of C27U A43C C46U C66A A69G A70G, the “yeast fitness (ln)” value was -0.0756.
For the variant C27U C46U C66A A69G A70U C71U, the “yeast fitness (ln)” value is -0.396.
With G6U C66A A69G A70U, the “yeast fitness (ln)” value is -0.291.
For G6U C66A A69G A70G the value was -0.0205; for C27U, -0.0106; for C27U A43C C46U C66A A69G A70U C71U, -0.366.
For G6U C46U C66U A69G the value was -0.376; for C27U A43C A69G A70U, -0.204; for C27U A43C A69G A70G, -0.235.
G6U C66A C71U: the “yeast fitness (ln)” value is -0.0261.
Next, C27U A69G: -0.0417.
Consider C27U A69G A70G C71U, for which the “yeast fitness (ln)” value was -0.223.
For the variant C27U A70U C71U, the “yeast fitness (ln)” value was -0.149.
Next, C27U A43C C66A A69G A70G: -0.181.
Regarding C27U A43C C66A A69G A70U, the “yeast fitness (ln)” value is -0.289.
For C27U C46U A69G A70U C71U, the “yeast fitness (ln)” value is -0.248.
For C27U C66A A69G C71U the value was -0.184.
For C27U C46U C66U C71U, the “yeast fitness (ln)” value was -0.376.
Next, C27U A43C C46U C66U C71U: -0.253; G6U C66A A69G A70U C71U: -0.408.
Next, C27U C46U C66A A69G A70U: -0.104.
For C27U C46U C66A A69G A70G the value was -0.124; for C27U A43C, -0.0182.
On to C27U C46U C66U A69G, for which the “yeast fitness (ln)” value is -0.521.
Next, C27U A43C C46U C66U A69G A70G: -0.211.
For C27U A43C C46U C66U A69G A70U the value was -0.285.
For C27U A43C C46U C66U A70U the value was -0.109; for C27U A43C C46U C66U A70G, -0.115; for C27U A43C A70U C71U, -0.181.
With C27U C66A A70U, the “yeast fitness (ln)” value is -0.0748.
Next, C27U C66A A70G: -0.0873.
Next, G6U C66U A70G C71U: -0.168; C27U A43C C46U A69G A70G: -0.0876; C27U A43C C46U A69G A70U: -0.0621.
For the variant G6U C66A, the “yeast fitness (ln)” value was 0.000896.
For G6U C66U the value was -0.0366.
For C27U C66A A69G A70G C71U the value was -0.191.
For C27U A43C C66U A69G A70G C71U, the “yeast fitness (ln)” value was -0.318.
Regarding G6U C46U C66U A70G, the “yeast fitness (ln)” value is -0.153.
G6U C46U C66U A70U: the “yeast fitness (ln)” value was -0.297.
For C27U A43C C46U C66U A69G A70G C71U the value was -0.18.
For C27U C46U C66A C71U the value was -0.0951.
Next, G6U C46U C66U A69G C71U: -0.594; C27U A43C A70G: -0.0631.
C27U A43C A70U: the “yeast fitness (ln)” value is -0.185.
Next, C27U A43C C46U C66A A69G C71U: -0.317; C27U C46U C71U: -0.028; G6U C46U C66A A70G: -0.00887.
As for G6U C46U C66A A70U, the “yeast fitness (ln)” value was found to be 0.00243.
For C27U A43C C66U A69G A70U C71U the value was -0.37; for C27U A43C C46U C66U A70U C71U, -0.333; for C27U C46U, -0.0139.
Next, G6U C66U A69G A70G C71U: -0.293; C27U A70G: -0.037.
C27U A70U: the “yeast fitness (ln)” value is -0.042.
As to G6U C46U C66U C71U, the “yeast fitness (ln)” value is -0.183.
Next, C27U A43C C46U: -0.00723; C27U A43C C46U C66A C71U: -0.173; G6U C46U C66A A70U C71U: -0.394.
For C27U A43C C46U C71U the value was -0.0385.
Next, C27U C46U C66A A70G: -0.0605; C27U C46U C66A A70U: -0.0577; G6U C46U C66A C71U: -0.00198.
As for G6U C66U A70G, the “yeast fitness (ln)” value was -0.383.
Next, G6U C66U A70U: -0.122; C27U A43C C46U C66A A69G A70G C71U: -0.122; C27U A43C C66A C71U: -0.275.
For C27U C66A A69G A70G, the “yeast fitness (ln)” value is -0.25.
For C27U C66A A69G A70U the value was -0.15.
Next, C27U C46U C66A A70G C71U: -0.129; C27U C46U A69G: -0.0243; C27U C66A A70G C71U: -0.194.
For G6U C46U C66U A70G C71U the value was -0.138.
With C27U A43C C46U A70U C71U, the “yeast fitness (ln)” value was -0.093.
For G6U C71U the value was -0.261.
